Test results as given in ChEMBL document CHEMBL1136609, “An adjustable release rate linking strategy for cytotoxin-peptide conjugates” (Bioorg Med Chem Lett, 2003).
pIC50: −log10 of the molar value.

Assays:
[1] = Half-life in rat serum; format: ADME, organism-based
How it was run: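 Compounds incubated at 37°C in fresh rat serum; aliquots removed at several time points and analysed by HPLC to estimate half-life.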

IMR-32 = assay: Cytotoxic activity against human neuroblastoma IMR32 cells; format: functional, cell-based
How it was run: (§1)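 Human neuroblastoma IMR-32 cells (somatostatin receptor/SSTR2 over-expressing) exposed to a range of compound concentrations for 3 days, in quadruplicate; viability read by MTT assay; IC50 taken from dose-response curves.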

Rattus norvegicus [2] = species on record: Rattus norvegicus; assay: Inhibitory activity against GHRH-stimulated GH release from monolayer cultures of rat pituitary cells; format: functional, cell-based; conditions: Pituitary gland cell
How it was run: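 Monolayer cultures of rat pituitary cells stimulated with GHRH; agonist potency measured as inhibition of GH release, expressed as IC50.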

Somatostatin receptor = assay: Cytotoxic activity against human neuroblastoma IMR32 cells which over-express somatostatin receptors; format: functional, cell-based; conditions: imr-32; how it was run: as §1
[3] = Half-life in phosphate buffer; format: ADME
How it was run: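 Incubated in 0.1 M phosphate buffer at 37°C; aliquots taken at various time points and analysed by HPLC to give half-life. The experiment ran for 50 h.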

Rattus norvegicus [4] = species on record: Rattus norvegicus; assay: Inhibitory activity against GHRH-stimulated GH release from monolayer cultures of rat pituitary cells; na is not active; format: functional, cell-based; conditions: pituitary gland cell

Row | Structure (SMILES) | half-life [1] | pIC50 (Rattus norvegicus [2]) | pIC50 (IMR-32) | IC50 (Somatostatin receptor) | half-life [3] | IC50 (Rattus norvegicus [4])
1 | CCCC[C@H](NC(=O)[C@@H](CO)NC(=O)CN(CCN)C(=O)Oc1cc(/C=C\c2cc(OC)c(OC)c(OC)c2)ccc1OC)C(=O)N[C@H](Cc1ccc(O)cc1)C(=O)N[C@H](CO)C(=O)N[C@@H]1CSSC[C@H](C(=O)N[C@H](C(N)=O)[C@@H](C)O)NC(=O)[C@H]([C@@H](C)O)NC(=O)[C@H](CCCN)NC(=O)[C@@H](Cc2c[nH]c3ccccc23)NC(=O)[C@H](Cc2ccccc2)NC1=O | 4 h | 9.51 | – | 2.79 nM | 31 h | –
2 | CCCC[C@H](NC(=O)[C@@H](CO)NC(=O)CN(CCNC)C(=O)O[C@]1(CC)C(=O)OCc2c1cc1n(c2=O)Cc2cc3ccccc3nc2-1)C(=O)N[C@H](Cc1ccc(O)cc1)C(=O)N[C@H](CO)C(=O)N[C@@H]1CSSC[C@H](C(=O)N[C@H](C(N)=O)[C@@H](C)O)NC(=O)[C@H]([C@@H](C)O)NC(=O)[C@H](CCCN)NC(=O)[C@@H](Cc2c[nH]c3ccccc23)NC(=O)[C@H](Cc2ccccc2)NC1=O | 18 h | 9.57 | – | 54.2 nM | 123 h | –
3 | CCCC[C@H](NC(=O)[C@@H](CO)NC(=O)CN(CCN(C)C)C(=O)O[C@]1(CC)C(=O)OCc2c1cc1n(c2=O)Cc2cc3ccccc3nc2-1)C(=O)N[C@H](Cc1ccc(O)cc1)C(=O)N[C@H](CO)C(=O)N[C@@H]1CSSC[C@H](C(=O)N[C@H](C(N)=O)[C@@H](C)O)NC(=O)[C@H]([C@@H](C)O)NC(=O)[C@H](CCCN)NC(=O)[C@@H](Cc2c[nH]c3ccccc23)NC(=O)[C@H](Cc2ccccc2)NC1=O | 59 h | 9.52 | – | 571 nM | – | –
4 | CC[C@@]1(O)C(=O)OCc2c1cc1n(c2=O)Cc2cc3ccccc3nc2-1 [CAMPTOTHECIN] | – | – | – | 2.21 nM | – | Not Active

Second part, led by results:

Row | half-life [1] | pIC50 (Rattus norvegicus [2]) | Structure (SMILES) | pIC50 (IMR-32) | IC50 (Somatostatin receptor) | half-life [3] | IC50 (Rattus norvegicus [4])
5 | 106 h | 9.49 | CCCC[C@H](NC(=O)[C@@H](CO)NC(=O)CN(CCN)C(=O)O[C@]1(CC)C(=O)OCc2c1cc1n(c2=O)Cc2cc3ccccc3nc2-1)C(=O)N[C@H](Cc1ccc(O)cc1)C(=O)N[C@H](CO)C(=O)N[C@@H]1CSSC[C@H](C(=O)N[C@H](C(N)=O)[C@@H](C)O)NC(=O)[C@H]([C@@H](C)O)NC(=O)[C@H](CCCN)NC(=O)[C@@H](Cc2c[nH]c3ccccc23)NC(=O)[C@H](Cc2ccccc2)NC1=O | 6.43 | – | – | –
6 | – | 9.31 | CCCC[C@H](NC(=O)[C@@H](CO)NC(=O)CN(CCO)C(=O)O[C@]1(CC)C(=O)OCc2c1cc1n(c2=O)Cc2cc3ccccc3nc2-1)C(=O)N[C@H](Cc1ccc(O)cc1)C(=O)N[C@H](CO)C(=O)N[C@@H]1CSSC[C@H](C(=O)N[C@H](C(N)=O)[C@@H](C)O)NC(=O)[C@H]([C@@H](C)O)NC(=O)[C@H](CCCN)NC(=O)[C@@H](Cc2c[nH]c3ccccc23)NC(=O)[C@H](Cc2ccccc2)NC1=O | – | > 1000 nM | – | –
7 | 72 h | 9.59 | CCCC[C@H](NC(=O)[C@@H](CO)NC(=O)CN(CCCN)C(=O)O[C@]1(CC)C(=O)OCc2c1cc1n(c2=O)Cc2cc3ccccc3nc2-1)C(=O)N[C@H](Cc1ccc(O)cc1)C(=O)N[C@H](CO)C(=O)N[C@@H]1CSSC[C@H](C(=O)N[C@H](C(N)=O)[C@@H](C)O)NC(=O)[C@H]([C@@H](C)O)NC(=O)[C@H](CCCN)NC(=O)[C@@H](Cc2c[nH]c3ccccc23)NC(=O)[C@H](Cc2ccccc2)NC1=O | – | > 1000 nM | – | –
